# An excerpt weighted towards active compounds, which were near 1.4% of everything screened.
# thrombin 1536 = thrombin (human) inhibition; alpha-thrombin, Boc-VPR-AMC fluorogenic substrate cleavage; inhibition, % at 5 µM; AID 1046; P00734; 220,000 tested, 0.26% active;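 active = inhibition at or above 40%; inactive = inhibition below 40%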;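 also: 0% = enzyme with no compound and 100% = wells without enzyme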
#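 System: Human alpha-thrombin protein | Medium: pH 7.5 Tris (50 mM) with NaCl 150 mM, Tween 20 0.05% | Times: Enzyme reaction carried out at room temperature | Detection: AMC fluorescence, 355/460 nm | Evaluation: Percent inhibition scaled between no-compound controls and no-enzyme blanks | Benchmarks: Enzyme without compound as high, wells lacking enzyme as low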
# FXIIa inh = blocks human coagulation factor XIIa protease activity; P00748; purified FXIIa, Boc-QGR-AMC fluorogenic substrate, 2 h; inhibition, % at 5 µM; 220,000 tested, 0.3% active; AID 800; in the data active = inhibition above about 40%;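 also: 0% = enzyme with no compound and 100% = blank without enzyme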
# Furin inhibitor = blocks human furin protease activity. P09958. purified furin, fluorogenic substrate cleavage. inhibition, % at 20 µM or 30 µM. 220,000 tested, 0.061% active. AID 463115; in the data active = inhibition above about 25%
# Target sequence (P09958 108-714 limits assumed): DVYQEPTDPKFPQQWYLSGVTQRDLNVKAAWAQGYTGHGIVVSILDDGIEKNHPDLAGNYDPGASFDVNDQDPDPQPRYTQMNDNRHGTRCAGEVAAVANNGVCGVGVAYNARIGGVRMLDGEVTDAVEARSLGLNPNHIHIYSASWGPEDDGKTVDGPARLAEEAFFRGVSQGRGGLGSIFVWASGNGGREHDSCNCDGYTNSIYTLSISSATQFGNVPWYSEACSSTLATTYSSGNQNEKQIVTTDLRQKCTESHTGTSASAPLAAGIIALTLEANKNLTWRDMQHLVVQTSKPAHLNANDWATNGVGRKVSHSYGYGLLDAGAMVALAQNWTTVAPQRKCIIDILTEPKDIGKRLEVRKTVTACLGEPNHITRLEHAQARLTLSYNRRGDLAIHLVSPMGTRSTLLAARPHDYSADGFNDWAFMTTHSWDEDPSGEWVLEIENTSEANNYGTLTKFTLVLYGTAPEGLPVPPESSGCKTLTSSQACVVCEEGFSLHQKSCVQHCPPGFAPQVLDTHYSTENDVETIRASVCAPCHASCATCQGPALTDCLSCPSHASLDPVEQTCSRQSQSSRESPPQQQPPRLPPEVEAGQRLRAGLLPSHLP
# FXIa inh 1536 = blocks human coagulation factor XIa protease activity. P03951. purified FXIa, Boc-Glu-Ala-Arg-AMC fluorogenic substrate. inhibition, % at 5 µM. 220,000 tested, 0.14% active. AID 798;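 active = inhibition of at least 40%; inactive = inhibition below 40%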;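 also: fluorescence of freed AMC excited at 355 nm; 0% = enzyme without compound and 100% = no enzyme blank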
# KLK5 inh = blocks human kallikrein 5 protease activity; recombinant hK5, fluorogenic AMC substrate cleavage; inhibition, % at 5 µM; 210,000 tested, 0.59% active;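 active = inhibition of 40% or more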;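 also: 0% = enzyme controls without compound and 100% = no-enzyme blanks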
# m-calpain inh = blocks pig calpain II enzyme activity. purified calpain II, fluorogenic peptide substrate, 30 min. inhibition, % at 16 µM. 220,000 tested, 0.37% active. AID 1236;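 active = inhibition above about 50%, limit read from the data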
# * = called active by the depositor; x = no result shown.
SMILES,thrombin 1536,FXIIa inh,Furin inhibitor,FXIa inh 1536,KLK5 inh,m-calpain inh
O=C(Oc1ccc2ccc(=O)oc2c1)c1cccs1,11.2,61.7*,-91.2,50.6*,-8.0,-441.1
O=C(CSc1ccc2nnc(-c3ccncc3)n2n1)Nc1nccs1,-4.7,6.9,-20.7,-3.6,-1.9,65.1*
O=C(NCc1cccnc1)C(=O)C1C(=O)Nc2ccccc21 (stereo not given),-3.4,1.7,-9.7,-2.4,40.9*,21.4
CC(C(=O)OCC(=O)Nc1ccc2c(c1)OCO2)N1C(=O)c2ccccc2C1=O (stereo not given),-8.8,11.4,-16.9,-1.9,-17.6,-31.6
Cc1ccc(NC(=O)c2cccc(N3C(=O)C4C5CCC(C5)C4C3=O)c2)c(C)c1 (stereo not given),2.1,4.7,-19.3,12.7,0.0,-8.9
CN1C(=O)S/C(=C\c2ccccc2OCc2ccc(C(=O)O)cc2)C1=O,-7.4,6.0,-9.8,-2.3,2.5,-30.9
COc1ccc(-c2cc(C(=O)Nc3ccccc3O)c3ccccc3n2)cc1OC,-4.3,10.5,-27.4,1.1,4.1,-141.5
Cc1ccc(S(=O)(=O)N(C)C)cc1NC(=O)C(C)Sc1ccccc1 (stereo not given),-5.7,5.0,-29.7,0.9,-1.2,-11.6
O=C(NC(=O)c1ccc(F)cc1F)Nc1ccc(Cl)cc1,5.0,13.2,-24.5,4.5,6.9,-16.8
CC1=C(C(=O)OCC2CCCO2)C(c2ccc(C)o2)C2=C(CC(c3ccc(N(C)C)cc3)CC2=O)N1 (stereo not given),4.3,10.9,-6.0,-0.6,-1.6,99.3*
CC(C)[C@H](NC(=O)NCc1ccc(F)cc1)C(=O)O,1.9,9.3,-14.9,1.3,1.0,2.7
COc1cc(C(=O)Nc2ccc(S(=O)(=O)Nc3cc(C)on3)cc2)cc(OC)c1OC,15.8,-3.4,-17.2,9.6,47.0*,-0.7
Cc1cccc(C)c1N(CC(=O)Nc1cc(Cl)ccc1Oc1ccccc1)S(C)(=O)=O,-1.1,22.1,-16.1,20.5,-11.1,52.0*
COc1ccccc1C(CNC(=O)c1ccc(S(=O)(=O)NCc2ccco2)cc1)N(C)C (stereo not given),-1.0,12.2,-5.0,2.3,-52.3,-8.5
Cc1cc(C(F)(F)F)n(-c2nc(C(=O)Nc3cccnc3)cs2)n1,-0.3,-8.9,-21.8,-9.7,-30.0,1.4
O=C(NN=C1CCCC1)c1ccc([N+](=O)[O-])cc1,-7.5,8.0,-5.5,-0.2,0.8,-31.4
COc1ccccc1C(=O)C1CCCN(C(=O)c2ccccn2)C1 (stereo not given),-2.8,5.0,-28.1,-1.9,x,-23.5
CC12COC3(C(=O)Nc4nccs4)CC1CCC32C (stereo not given),12.3,13.7,-17.3,0.7,71.8*,2.9
CC(C)(C)OC(=O)NCCCC[C@H](NC(=O)c1nc[nH]c1C(=O)N[C@@H](CCCCNC(=O)OC(C)(C)C)C(=O)OC(C)(C)C)C(=O)OC(C)(C)C,-2.6,4.1,-30.2,-1.4,-0.6,46.8
CCN1C(=O)c2n[nH]c(C(=O)OC)c2C1=O,14.0,43.7*,-22.2,16.9,90.1*,4.1
O=[N+]([O-])c1cc(S(=O)(=O)Nc2cccc(Cl)c2)ccc1N/N=C/c1ccc(N2CCOCC2)cc1,-1.8,8.0,-18.9,-0.6,5.8,11.4
CC(CN1CCCC1)C(=O)NN (stereo not given),20.9,27.4,-18.9,30.0,22.8,15.0
CSc1cccc(NC(=S)N(CCCN2CCC(C)CC2)Cc2cccs2)c1,1.8,5.8,-27.4,-4.6,2.8,-4.2
Cc1onc(-c2c(F)cccc2Cl)c1C(=O)Nc1cccc(S(=O)(=O)NCc2ccco2)c1,-10.1,6.0,-18.4,-4.2,3.1,-40.8
COc1ccc(C(=O)ON=C2C=C(C)C(=O)C(C)=C2)cc1,3.1,68.0*,-8.8,17.6,8.7,5.0
SMILES,thrombin 1536,FXIIa inh,Furin inhibitor,FXIa inh 1536,KLK5 inh,m-calpain inh
COc1ccc(Nc2nnc(SC(C(=O)Nc3cc(C)ccc3C)c3ccccc3)s2)cc1 (stereo not given),38.3,74.9*,-12.1,29.8,22.0,28.1
COc1ccccc1CNC(=O)C1(c2ccc(Cl)cc2)CC1,1.1,25.1,-21.9,20.9,-9.7,10.3
CCN(CC)C(=O)Cn1cc(C(=O)C(=O)NCCCn2ccnc2)c2ccccc21,94.6*,8.2,-32.0,-2.6,0.2,-28.3
CCOc1cc(/C=N/n2cnnc2)ccc1OS(=O)(=O)c1ccccc1,-8.8,4.9,-21.1,-3.0,-1.2,62.6*
COc1ccc(Oc2c(C)nc(SCC(=O)c3ccc(Cl)cc3)[nH]c2=O)cc1,1.8,11.9,-33.7,2.9,4.1,12.9
CC(C)N1C(=O)CCC1C(=O)NCc1cccs1 (stereo not given),-3.3,-2.5,-16.9,-7.9,-21.8,-9.9
NC(=O)c1ccc(-n2nnnc2SCC(=O)Nc2ccccc2-c2ccccc2)cc1,4.1,14.2,-8.3,1.2,-9.0,64.6*
Cc1cc(C)c(S(=O)(=O)c2ccccc2)c(OC(=O)c2ccc(Cl)cc2Cl)n1,2.2,7.7,-20.7,0.1,0.6,-23.4
O=c1c(Cl)c(Cl)cnn1Cc1ccc(F)cc1,21.7,51.9*,-7.2,38.2,27.9,25.9
COc1ccc(C2/C=C\CN(C(=O)c3ccccc3)[C@H](Cc3ccccc3)C(=O)N2Cc2ccc(F)cc2)cc1 (stereo not given in full),4.1,12.0,-21.9,3.4,2.9,-33.9
COC(=O)c1ccc(-n2nnnc2SCC(=O)Nc2ccccc2C(=O)OC)cc1,-4.3,-5.2,-12.7,8.5,-15.9,-8.9
CN(C)NC(=S)NC1(C)CCS(=O)(=O)C1 (stereo not given),-6.4,-1.1,-11.3,-3.6,-2.0,-18.0
CCCC(=O)NNC(=O)c1ccoc1C,17.8,40.1*,-7.7,9.1,26.3,19.9
CC(C)(C)OC(=O)NCCCCCNC(=O)c1[nH]cnc1C(=O)N[C@@H](CCCCNC(=O)OC(C)(C)C)C(=O)OC(C)(C)C,-1.2,13.7,-3.4,-2.5,-2.1,54.4*
CC1=CC(=NOC(=O)c2cccc([N+](=O)[O-])c2)C=C(C)C1=O,2.4,37.0,-14.9,4.4,-5.9,-7.2
CCc1cccc(CC)c1NC(=O)c1cccc(N)c1,45.7*,3.9,-16.9,-12.7,-20.1,-77.5
O=c1c2[nH]c3cccc(Cl)c3c2ncn1CCN1CCCCC1,0.4,42.7*,-26.6,18.6,-21.4,-1.0
CC1=C(C(=O)OCC2CCCO2)C(c2ccc(C)cc2)C2=C(CCCC2=O)N1 (stereo not given),-1.6,7.9,-31.0,-4.3,8.6,-122.8
C/C(=N\NC(=O)CCn1nnc2ccccc21)c1cccs1,23.7,43.3*,-2.2,11.2,19.4,8.8
Cc1oc(-c2ccccc2)nc1Cn1cccc1C1=NC(c2ccccc2)CO1 (stereo not given),13.6,2.8,-19.1,0.4,101.2*,22.1
CCCC1=NN(C(=O)Cc2ccc([N+](=O)[O-])cc2)C(O)(C(F)(F)F)C1 (stereo not given),-1.9,-3.6,-11.7,-6.6,-22.8,18.3
CCOC(=O)C1CCCN(C2CC(=O)N(c3ccc(C)cc3)C2=O)C1 (stereo not given),12.4,19.2,-14.7,12.3,40.5*,3.2

# Screens (PubChem BioAssay)
